From ChEMBL document CHEMBL2331206, “Genomics-guided discovery of thailanstatins A, B, and C As pre-mRNA splicing inhibitors and antiproliferative agents from Burkholderia thailandensis MSMB43” (J Nat Prod, 2013)

Columns and labels:
[1] = Stability of the compound in phosphate buffer assessed as compound remaining after 8 to 78 hrs at pH 7.4 at 37 degC by HPLC; type: physicochemical
Procedure, shortened: (§1)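 Compound (10 µL of 10 mM DMSO stock) added to 10 mL phosphate buffer pH 7.4 containing benzoic acid and DMSO, sealed and held at 37 °C. Samples (20 µL) analysed by reverse-phase C18 HPLC at multiple time points; half-life determined from remaining compound.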

[2] = Stability of the compound in phosphate buffer at pH 7 at 37 degC by HPLC; type: physicochemical
SK-OV-3 = assay: Antiproliferative activity against human SKOV3 cells assessed as growth inhibition measured after 48 hrs by MTT assay; type: functional; conditions: SK-OV-3, 48 h
Procedure, shortened: (§2)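 Cells seeded at 10,000 or 15,000 per well, incubated overnight at 37 °C, then exposed to serial three-fold dilutions of compound (10 mM DMSO stocks) for 48 h at 37 °C. MTT added for 4 h at 37 °C, absorbance read at 570 and 690 nm. Viability = 100×(T−T0)/(C−T0) versus vehicle. Triplicate wells; GI50 from log concentration versus normalized viability.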

HEK293 [3] = assay: Inhibition of Pre-mRNA splicing in human HEK293 cells using p32-labeled CDC14-15 pre-mRNA by exonjunction complex (EJC) immunoprecipitation assay; type: functional, cell-based
[4] = Stability of the compound in phosphate buffer at pH 7.4 at 37 degC by HPLC; type: physicochemical; procedure, shortened: as §1
MDA-MB-231 = assay: Antiproliferative activity against human MDA-MB-231 cells assessed as growth inhibition measured after 48 hrs by MTT assay; type: functional; conditions: MDA-MB-231, 48 h; procedure, shortened: as §2
HEK293 [5] = assay: Inhibition of Pre-mRNA splicing in human HEK293 cells using biotin-labeled Ad2 pre-mRNA by exonjunction complex (EJC) immunoprecipitation assay
DU-145 = assay: Antiproliferative activity against human DU145 cells assessed as growth inhibition measured after 48 hrs by MTT assay; type: functional; conditions: DU-145, 48 h; procedure, shortened: as §2
[6] = Antiproliferative activity against human NCI-H232A cells assessed as growth inhibition measured after 48 hrs by MTT assay; type: functional; procedure, shortened: as §2

Compound	Stability [1]	half-life [2]	GI50 (SK-OV-3)	inhibition (HEK293 [3])	half-life [4]	GI50 (MDA-MB-231)	IC50 (HEK293 [5])	GI50 (DU-145)	GI50 [6]
CC(=O)O[C@@H](C)/C=C\C(=O)N[C@@H]1C[C@H](C)[C@H](C/C=C(C)/C=C/[C@H]2O[C@](C)(O)C[C@@]3(CO3)[C@@H]2O)O[C@@H]1C	38%	4 h	1.06 nM	Dose-dependent effect	8 h	2.1 nM	580 nM	1.05 nM	1.94 nM
CC(=O)O[C@@H](C)/C=C\C(=O)N[C@@H]1C[C@H](C)[C@H](C/C=C(C)/C=C/[C@H]2O[C@H](CC(=O)O)C[C@@]3(CO3)[C@@H]2O)O[C@@H]1C [THAILANSTATIN A]	65%	–	2.69 nM	–	> 78 h	2.58 nM	650 nM	1.11 nM	2.26 nM
CC(=O)O[C@@H](C)/C=C\C(=O)N[C@@H]1C[C@H](C)[C@H](C/C=C(C)/C=C/[C@H]2O[C@H](CC(=O)O)C[C@@](O)(CCl)[C@@H]2O)O[C@@H]1C [THAILANSTATIN B]	–	–	4.94 nM	–	19 h	6.22 nM	6180 nM	3 nM	2.5 nM
CC(/C=C/[C@H]1O[C@H](CC(=O)O)C[C@@](O)(CCl)[C@@H]1O)=C\C[C@@H]1O[C@H](C)[C@H](NC(=O)/C=C\[C@H](C)OC(=O)C(C)C)C[C@@H]1C [THAILANSTATIN C]	–	–	5.57 nM	–	25 h	8.82 nM	6840 nM	2.98 nM	3.67 nM
